Test results as given in ChEMBL document CHEMBL1134569, “Synthesis and in vitro and in vivo antimalarial activity of new 4-anilinoquinolines” (J Med Chem, 2001).

Columns and labels:
[1] = Cytotoxicity upon MPMs (mouse peritoneal macrophages) at 6.3 uM
How it was run: (§1)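 Mouse peritoneal macrophages harvested 48 h after potato-starch stimulation and seeded at 30000 cells/well. After 24 h, washed and exposed to 2-fold drug dilutions in RPMI + 5% FCS (final DMSO below 0.5%) at 37 °C, 5% CO₂, for 7 days. Toxicity scored microscopically as toxic or not versus untreated controls.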

[2] = Cytotoxicity upon MRC-5 cells (diploid embryonic lung cell line) at 6.3 uM; format: cell-based, MRC5; conditions: human
How it was run: (§2)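 MRC-5 human diploid embryonic lung cells seeded at 5000/well, washed after 24 h, then given 2-fold drug dilutions in RPMI + 5% FCS (final DMSO below 0.5%). Incubated at 37 °C, 5% CO₂, for 7 days. MTT read-out at 540 nm, scored as percent absorbance reduction versus untreated controls.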

[3] = Cytotoxicity upon MPMs (mouse peritoneal macrophages) at 12.5 uM conc.;NT=No Toxicity; how it was run: as §1
[4] = Cytotoxicity upon MRC-5 cells (diploid embryonic lung cell line) at 3.1 uM; format: cell-based, MRC5; conditions: human; how it was run: as §2
[5] = Cytotoxicity upon MPMs (mouse peritoneal macrophages) at 3.1 uM conc.;NT=No Toxicity; how it was run: as §1
[6] = Cytotoxicity upon MRC-5 cells (diploid embryonic lung cell line) at 12.5 uM; format: cell-based, MRC5; conditions: human; how it was run: as §2
Plasmodium falciparum = experiment: Inhibitory activity against chloroquine-resistant Plasmodium falciparum FcB1R; format: functional, organism-based; conditions: Plasmodium falciparum
[7] = Cytotoxicity upon MRC-5 cells (diploid embryonic lung cell line) at 25 uM conc.; format: cell-based, MRC5; conditions: human; how it was run: as §2
[8] = Cytotoxicity upon MPMs (mouse peritoneal macrophages) at 2 uM; how it was run: as §1
[9] = Cytotoxicity upon MRC-5 cells (diploid embryonic lung cell line) at 1.6 uM conc.; format: cell-based, MRC5; conditions: human; how it was run: as §2
[10] = Cytotoxicity upon MPMs (mouse peritoneal macrophages) at 12.5 uM conc.; Toxic; how it was run: as §1

Compound: CC(C)(C)NCC(=O)Nc1cc(CO)cc(Nc2ccnc3cc(Cl)ccc23)c1
- NT [1]: Cytotoxicity upon MPMs at 6.3 uM
- cytotoxicity at 6.3 µM [2]: 0%
- NT [3]: Cytotoxicity upon MPMs at 6.3 uM
- cytotoxicity at 3.1 µM [4]: 0%
- NT [5]: Cytotoxicity upon MPMs at 6.3 uM
- cytotoxicity at 12.5 µM [6]: 0%
- IC50 (Plasmodium falciparum): 50.9 nM

Compound: O=C(CN1CCCCC1)Nc1cc(COC(=O)CCCCBr)cc(Nc2ccnc3cc(Cl)ccc23)c1
- NT [1]: Cytotoxicity upon MPMs at 2 uM
- cytotoxicity at 6.3 µM [2]: 0%
- NT [3]: Cytotoxicity upon MPMs at 2 uM
- cytotoxicity at 25 µM [7]: 0%
- NT [8]: Cytotoxicity upon MPMs at 2 uM
- cytotoxicity at 1.6 µM [9]: 0%
- IC50 (Plasmodium falciparum): 151 nM

Compound: O=C(CN1CCCCC1)Nc1cc(COC(=O)CCCCCN2CCCCC2)cc(Nc2ccnc3cc(Cl)ccc23)c1
- NT [1]: Cytotoxicity upon MPMs at 2 uM
- cytotoxicity at 6.3 µM [2]: 81%
- NT [3]: Cytotoxicity upon MPMs at 2 uM
- cytotoxicity at 25 µM [7]: 92%
- NT [8]: Cytotoxicity upon MPMs at 2 uM
- cytotoxicity at 1.6 µM [9]: 0%
- IC50 (Plasmodium falciparum): 27.4 nM

Compound: O=C(CCl)Nc1cc(CO)cc(Nc2ccnc3cc(Cl)ccc23)c1
- NT [1]: Cytotoxicity upon MPMs at 6.3 uM
- cytotoxicity at 6.3 µM [2]: 0%
- Cytotoxicity [10]: Toxic
- cytotoxicity at 3.1 µM [4]: 0%
- NT [5]: Cytotoxicity upon MPMs at 6.3 uM
- cytotoxicity at 12.5 µM [6]: 92%
- IC50 (Plasmodium falciparum): > 1000 nM

Compound: CC1CCN(CCC(=O)Nc2cc(CO)cc(Nc3ccnc4cc(Cl)ccc34)c2)CC1
- NT [1]: Cytotoxicity upon MPMs at 6.3 uM
- cytotoxicity at 6.3 µM [2]: 0%
- Cytotoxicity [10]: Toxic
- cytotoxicity at 3.1 µM [4]: 0%
- NT [5]: Cytotoxicity upon MPMs at 6.3 uM
- cytotoxicity at 12.5 µM [6]: 100%
- IC50 (Plasmodium falciparum): 136 nM

Compound: CCN(CC)CC(=O)Nc1cc(CO)cc(Nc2ccnc3cc(Cl)ccc23)c1
- NT [1]: Cytotoxicity upon MPMs at 6.3 uM
- cytotoxicity at 6.3 µM [2]: 0%
- Cytotoxicity [10]: Toxic
- cytotoxicity at 3.1 µM [4]: 0%
- NT [5]: Cytotoxicity upon MPMs at 6.3 uM
- cytotoxicity at 12.5 µM [6]: 0%
- IC50 (Plasmodium falciparum): 41.6 nM

Compound: O=C(CN1CCCCC1)Nc1cc(COC(=O)CN2CCCCC2)cc(Nc2ccnc3cc(Cl)ccc23)c1
- cytotoxicity at 6.3 µM [2]: 0%
- cytotoxicity at 25 µM [7]: 93%
- cytotoxicity at 1.6 µM [9]: 0%
- IC50 (Plasmodium falciparum): 54 nM

Compound: CCN(CC)CCCCC(=O)OCc1cc(NC(=O)CN2CCCCC2)cc(Nc2ccnc3cc(Cl)ccc23)c1
- NT [1]: Cytotoxicity upon MPMs at 2 uM
- cytotoxicity at 6.3 µM [2]: 13%
- NT [3]: Cytotoxicity upon MPMs at 2 uM
- cytotoxicity at 25 µM [7]: 22%
- NT [8]: Cytotoxicity upon MPMs at 2 uM
- cytotoxicity at 1.6 µM [9]: 0%
- IC50 (Plasmodium falciparum): 141 nM

Compound: O=C(CO)Nc1cc(CO)cc(Nc2ccnc3cc(Cl)ccc23)c1
- NT [1]: Cytotoxicity upon MPMs at 6.3 uM
- cytotoxicity at 6.3 µM [2]: 0%
- NT [3]: Cytotoxicity upon MPMs at 6.3 uM
- cytotoxicity at 3.1 µM [4]: 0%
- NT [5]: Cytotoxicity upon MPMs at 6.3 uM
- cytotoxicity at 12.5 µM [6]: 0%
- IC50 (Plasmodium falciparum): > 1000 nM

Compound: CN1CCN(CC(=O)Nc2cc(CO)cc(Nc3ccnc4cc(Cl)ccc34)c2)CC1
- NT [1]: Cytotoxicity upon MPMs at 6.3 uM
- cytotoxicity at 6.3 µM [2]: 0%
- NT [3]: Cytotoxicity upon MPMs at 6.3 uM
- cytotoxicity at 3.1 µM [4]: 0%
- NT [5]: Cytotoxicity upon MPMs at 6.3 uM
- cytotoxicity at 12.5 µM [6]: 0%
- IC50 (Plasmodium falciparum): 344 nM

Compound: Nc1ccn(CC(=O)Nc2cc(CO)cc(Nc3ccnc4cc(Cl)ccc34)c2)n1
- NT [1]: Cytotoxicity upon MPMs at 6.3 uM
- cytotoxicity at 6.3 µM [2]: 0%
- NT [3]: Cytotoxicity upon MPMs at 6.3 uM
- cytotoxicity at 3.1 µM [4]: 0%
- NT [5]: Cytotoxicity upon MPMs at 6.3 uM
- cytotoxicity at 12.5 µM [6]: 0%
- IC50 (Plasmodium falciparum): 806 nM
